Results as given in ChEMBL document CHEMBL1687761 (2010).
Values after ≈ are worked out from the molar mass of the structure shown.

Experiments:
Format in all cases: functional
Escherichia coli [1] = assay: Antimicrobial activity against Escherichia coli XL1-Blue harboring pLBII-VIM-2 plasmid expressing VIM-2 A64W mutant beta-lactamase by broth microdilution method
How it was run: (§1)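 Isogenic E. coli XL-1 strains carried pLBII-VIM-2 encoding wild-type or mutant VIM-2, or the empty pBC-SK vector. β-Lactam MICs were determined by CLSI broth microdilution in cation-adjusted Mueller-Hinton broth.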

Escherichia coli [2] = assay: Antimicrobial activity against Escherichia coli XL1-Blue harboring pLBII-VIM-2 plasmid expressing VIM-2 W87F mutant beta-lactamase by broth microdilution method; how it was run: as §1
Escherichia coli [3] = assay: Antimicrobial activity against Escherichia coli XL1-Blue harboring pLBII-VIM-2 plasmid expressing VIM-2 beta-lactamase by broth microdilution method; how it was run: as §1
Escherichia coli [4] = assay: Antimicrobial activity against Escherichia coli XL1-Blue harboring pLBII-VIM-2 plasmid expressing VIM-2 W87A mutant beta-lactamase by broth microdilution method; how it was run: as §1
Escherichia coli [5] = assay: Antimicrobial activity against Escherichia coli XL1-Blue harboring pBC-SK plasmid by broth microdilution method; how it was run: as §1
Escherichia coli [6] = assay: Antimicrobial activity against Escherichia coli XL1-Blue VIM-2 F61C mutant beta-lactamase by broth microdilution method
Escherichia coli [7] = assay: Antimicrobial activity against Escherichia coli XL1-Blue VIM-2 F61T mutant beta-lactamase by broth microdilution method
Escherichia coli [8] = assay: Antimicrobial activity against Escherichia coli XL1-Blue VIM-2 F61Y mutant beta-lactamase by broth microdilution method
Escherichia coli [9] = assay: Antimicrobial activity against Escherichia coli XL1-Blue VIM-2 W87S mutant beta-lactamase by broth microdilution method
Escherichia coli [10] = assay: Antimicrobial activity against Escherichia coli XL1-Blue VIM-2 F61I mutant beta-lactamase by broth microdilution method
Escherichia coli [11] = assay: Antimicrobial activity against Escherichia coli XL1-Blue VIM-2 W87P mutant beta-lactamase by broth microdilution method
Escherichia coli [12] = assay: Antimicrobial activity against Escherichia coli XL1-Blue VIM-2 W87M mutant beta-lactamase by broth microdilution method
Escherichia coli [13] = assay: Antimicrobial activity against Escherichia coli XL1-Blue VIM-2 F61N mutant beta-lactamase by broth microdilution method
Escherichia coli [14] = assay: Antimicrobial activity against Escherichia coli XL1-Blue VIM-2 W87V mutant beta-lactamase by broth microdilution method
Escherichia coli [15] = assay: Antimicrobial activity against Escherichia coli XL1-Blue VIM-2 W87I mutant beta-lactamase by broth microdilution method
Escherichia coli [16] = assay: Antimicrobial activity against Escherichia coli XL1-Blue VIM-2 F61V mutant beta-lactamase by broth microdilution method
Escherichia coli [17] = assay: Antimicrobial activity against Escherichia coli XL1-Blue VIM-2 F61R mutant beta-lactamase by broth microdilution method
Escherichia coli [18] = assay: Antimicrobial activity against Escherichia coli XL1-Blue VIM-2 F61P mutant beta-lactamase by broth microdilution method
Escherichia coli [19] = assay: Antimicrobial activity against Escherichia coli XL1-Blue VIM-2 W87R mutant beta-lactamase by broth microdilution method
Escherichia coli [20] = assay: Antimicrobial activity against Escherichia coli XL1-Blue VIM-2 W87Q mutant beta-lactamase by broth microdilution method
Escherichia coli [21] = assay: Antimicrobial activity against Escherichia coli XL1-Blue VIM-2 F61L mutant beta-lactamase by broth microdilution method
Escherichia coli [22] = assay: Antimicrobial activity against Escherichia coli XL1-Blue VIM-2 W87N mutant beta-lactamase by broth microdilution method
Escherichia coli [23] = assay: Antimicrobial activity against Escherichia coli XL1-Blue VIM-2 W87Y mutant beta-lactamase by broth microdilution method
Escherichia coli [24] = assay: Antimicrobial activity against Escherichia coli XL1-Blue VIM-2 W87G mutant beta-lactamase by broth microdilution method
Escherichia coli [25] = assay: Antimicrobial activity against Escherichia coli XL1-Blue VIM-2 W87A mutant beta-lactamase by broth microdilution method
Escherichia coli [26] = assay: Antimicrobial activity against Escherichia coli XL1-Blue VIM-2 F61H mutant beta-lactamase by broth microdilution method
Escherichia coli [27] = assay: Antimicrobial activity against Escherichia coli XL1-Blue VIM-2 F61S mutant beta-lactamase by broth microdilution method
Escherichia coli [28] = assay: Antimicrobial activity against Escherichia coli XL1-Blue VIM-2 W87K mutant beta-lactamase by broth microdilution method
Escherichia coli [29] = assay: Antimicrobial activity against Escherichia coli XL1-Blue VIM-2 F61G mutant beta-lactamase by broth microdilution method
Escherichia coli [30] = assay: Antimicrobial activity against Escherichia coli XL1-Blue VIM-2 W87L mutant beta-lactamase by broth microdilution method
Escherichia coli [31] = assay: Antimicrobial activity against Escherichia coli XL1-Blue VIM-2 W87F mutant beta-lactamase by broth microdilution method
Escherichia coli [32] = assay: Antimicrobial activity against Escherichia coli XL1-Blue VIM-2 F61W mutant beta-lactamase by broth microdilution method
Escherichia coli [33] = assay: Antimicrobial activity against Escherichia coli XL1-Blue VIM-2 F61K mutant beta-lactamase by broth microdilution method
Escherichia coli [34] = assay: Antimicrobial activity against Escherichia coli XL1-Blue VIM-2 F61A mutant beta-lactamase by broth microdilution method
Escherichia coli [35] = assay: Antimicrobial activity against Escherichia coli XL1-Blue VIM-2 W87T mutant beta-lactamase by broth microdilution method

C[C@@H](O)[C@H]1C(=O)N2C(C(=O)O)=C(S[C@@H]3CN[C@H](C(=O)N(C)C)C3)[C@H](C)[C@H]12 [MEROPENEM]
MIC (Escherichia coli [1]): 0.5 µg/mL (≈ 1.3 µM) | MIC (Escherichia coli [2]): ≤ 0.03 µg/mL | MIC (Escherichia coli [3]): 0.5 µg/mL (≈ 1.3 µM) | MIC (Escherichia coli [4]): ≤ 0.03 µg/mL | MIC (Escherichia coli [5]): ≤ 0.03 µg/mL

CO[C@@]1(NC(=O)Cc2cccs2)C(=O)N2C(C(=O)O)=C(COC(N)=O)CS[C@@H]21 [CEFOXITIN]
MIC (Escherichia coli [1]): 128 µg/mL (≈ 299 µM) | MIC (Escherichia coli [2]): 8 µg/mL (≈ 18.7 µM) | MIC (Escherichia coli [3]): 128 µg/mL (≈ 299 µM) | MIC (Escherichia coli [4]): 8 µg/mL (≈ 18.7 µM) | MIC (Escherichia coli [5]): 8 µg/mL (≈ 18.7 µM)

CO/N=C(\C(=O)N[C@@H]1C(=O)N2C(C(=O)O)=C(CSc3nc(=O)c(O)nn3C)CS[C@H]12)c1csc(N)n1 [CEFTRIAXONE]
MIC (Escherichia coli [1]): 4 µg/mL (≈ 7.21 µM) | MIC (Escherichia coli [2]): 0.12 µg/mL (≈ 0.216 µM) | MIC (Escherichia coli [3]): 4 µg/mL (≈ 7.21 µM) | MIC (Escherichia coli [4]): 0.12 µg/mL (≈ 0.216 µM) | MIC (Escherichia coli [5]): 0.12 µg/mL (≈ 0.216 µM)

CC1(C)S[C@@H]2[C@H](NC(=O)[C@H](N)c3ccccc3)C(=O)N2[C@H]1C(=O)O [AMPICILLIN]
MIC (Escherichia coli [6]): 8 µg/mL (≈ 22.9 µM) | MIC (Escherichia coli [7]): ≥ 32 µg/mL | MIC (Escherichia coli [8]): ≥ 32 µg/mL | MIC (Escherichia coli [9]): ≤ 4 µg/mL | MIC (Escherichia coli [10]): ≥ 32 µg/mL | MIC (Escherichia coli [11]): ≤ 4 µg/mL | MIC (Escherichia coli [12]): ≤ 4 µg/mL | MIC (Escherichia coli [13]): ≥ 32 µg/mL | MIC (Escherichia coli [1]): 64 µg/mL (≈ 183 µM) | MIC (Escherichia coli [14]): ≤ 4 µg/mL | MIC (Escherichia coli [15]): ≤ 4 µg/mL | MIC (Escherichia coli [2]): 8 µg/mL (≈ 22.9 µM) | MIC (Escherichia coli [16]): ≥ 32 µg/mL | MIC (Escherichia coli [3]): 64 µg/mL (≈ 183 µM) | MIC (Escherichia coli [17]): 8 µg/mL (≈ 22.9 µM) | MIC (Escherichia coli [18]): 8 µg/mL (≈ 22.9 µM) | MIC (Escherichia coli [19]): ≤ 4 µg/mL | MIC (Escherichia coli [20]): ≤ 4 µg/mL | MIC (Escherichia coli [21]): ≥ 32 µg/mL | MIC (Escherichia coli [22]): ≤ 4 µg/mL | MIC (Escherichia coli [23]): ≤ 4 µg/mL | MIC (Escherichia coli [24]): ≤ 4 µg/mL | MIC (Escherichia coli [25]): ≤ 4 µg/mL | MIC (Escherichia coli [26]): ≥ 32 µg/mL | MIC (Escherichia coli [27]): 8 µg/mL (≈ 22.9 µM) | MIC (Escherichia coli [28]): ≤ 4 µg/mL | MIC (Escherichia coli [29]): ≥ 32 µg/mL | MIC (Escherichia coli [30]): ≤ 4 µg/mL | MIC (Escherichia coli [31]): ≤ 4 µg/mL | MIC (Escherichia coli [32]): ≥ 32 µg/mL | MIC (Escherichia coli [33]): ≥ 32 µg/mL | MIC (Escherichia coli [34]): ≥ 32 µg/mL | MIC (Escherichia coli [35]): ≤ 4 µg/mL

C[C@@H](O)[C@H]1C(=O)N2C(C(=O)O)=C(SCCNC=N)C[C@H]12 [IMIPENEM ANHYDROUS]
MIC (Escherichia coli [1]): 1 µg/mL (≈ 3.34 µM) | MIC (Escherichia coli [3]): 1 µg/mL (≈ 3.34 µM) | MIC (Escherichia coli [4]): 0.12 µg/mL (≈ 0.401 µM)

C[C@@H](O)[C@H]1C(=O)N2C(C(=O)O)=C(S[C@@H]3CN[C@H](C(=O)Nc4cccc(C(=O)O)c4)C3)[C@H](C)[C@H]12
MIC (Escherichia coli [1]): 0.5 µg/mL (≈ 1.05 µM) | MIC (Escherichia coli [2]): ≤ 0.03 µg/mL | MIC (Escherichia coli [3]): 0.5 µg/mL (≈ 1.05 µM) | MIC (Escherichia coli [4]): ≤ 0.03 µg/mL | MIC (Escherichia coli [5]): ≤ 0.03 µg/mL

CC(C)(O/N=C(\C(=O)N[C@@H]1C(=O)N2C(C(=O)[O-])=C(C[n+]3ccccc3)CS[C@H]12)c1csc(N)n1)C(=O)O [CEFTAZIDIME]
MIC (Escherichia coli [1]): 2 µg/mL (≈ 3.66 µM) | MIC (Escherichia coli [2]): 0.12 µg/mL (≈ 0.22 µM) | MIC (Escherichia coli [3]): 2 µg/mL (≈ 3.66 µM) | MIC (Escherichia coli [4]): 0.12 µg/mL (≈ 0.22 µM) | MIC (Escherichia coli [5]): 0.12 µg/mL (≈ 0.22 µM)

CCN1CCN(C(=O)N[C@@H](C(=O)N[C@@H]2C(=O)N3[C@@H]2SC(C)(C)[C@@H]3C(=O)O)c2ccccc2)C(=O)C1=O [PIPERACILLIN]
MIC (Escherichia coli [1]): 8 µg/mL (≈ 15.5 µM) | MIC (Escherichia coli [2]): 0.5 µg/mL (≈ 0.966 µM) | MIC (Escherichia coli [3]): 8 µg/mL (≈ 15.5 µM) | MIC (Escherichia coli [4]): 0.5 µg/mL (≈ 0.966 µM) | MIC (Escherichia coli [5]): 0.5 µg/mL (≈ 0.966 µM)

CO/N=C(\C(=O)N[C@@H]1C(=O)N2C(C(=O)O)=C(COC(N)=O)CS[C@H]12)c1ccco1 [CEFUROXIME]
MIC (Escherichia coli [1]): 256 µg/mL (≈ 603 µM) | MIC (Escherichia coli [2]): 8 µg/mL (≈ 18.9 µM) | MIC (Escherichia coli [3]): 256 µg/mL (≈ 603 µM) | MIC (Escherichia coli [4]): 8 µg/mL (≈ 18.9 µM) | MIC (Escherichia coli [5]): 8 µg/mL (≈ 18.9 µM)

CO/N=C(\C(=O)N[C@@H]1C(=O)N2C(C(=O)[O-])=C(C[N+]3(C)CCCC3)CS[C@H]12)c1csc(N)n1
MIC (Escherichia coli [1]): 0.5 µg/mL (≈ 1.04 µM) | MIC (Escherichia coli [3]): 0.5 µg/mL (≈ 1.04 µM) | MIC (Escherichia coli [4]): 0.12 µg/mL (≈ 0.25 µM)

CO/N=C(\C(=O)N[C@@H]1C(=O)N2C(C(=O)O)=C(COC(C)=O)CS[C@H]12)c1csc(N)n1 [CEFOTAXIME]
MIC (Escherichia coli [1]): > 32 µg/mL | MIC (Escherichia coli [2]): 0.12 µg/mL (≈ 0.263 µM) | MIC (Escherichia coli [3]): > 32 µg/mL | MIC (Escherichia coli [4]): 0.12 µg/mL (≈ 0.263 µM) | MIC (Escherichia coli [5]): 0.12 µg/mL (≈ 0.263 µM)

CC(=O)OCC1=C(C(=O)O)N2C(=O)[C@@H](NC(=O)Cc3cccs3)[C@H]2SC1 [CEPHALOTHIN]
MIC (Escherichia coli [1]): 256 µg/mL (≈ 646 µM) | MIC (Escherichia coli [3]): 256 µg/mL (≈ 646 µM) | MIC (Escherichia coli [4]): 16 µg/mL (≈ 40.4 µM) | MIC (Escherichia coli [5]): 16 µg/mL (≈ 40.4 µM)

C[C@H]1[C@H](NC(=O)/C(=N\OC(C)(C)C(=O)O)c2csc(N)n2)C(=O)N1S(=O)(=O)O [AZTREONAM]
MIC (Escherichia coli [1]): 0.12 µg/mL (≈ 0.276 µM) | MIC (Escherichia coli [3]): 0.12 µg/mL (≈ 0.276 µM) | MIC (Escherichia coli [4]): 0.12 µg/mL (≈ 0.276 µM)
